Test results as given in ChEMBL document CHEMBL1124885, “Resolution, absolute stereochemistry, and enantioselectivity of 2-methyl-4-phenyl-1,2,3,4-tetrahydroisoquinolin-4-ol” (1990).

Columns and labels:
[1] = Activity ratio, difference between the pD2 values for NE obtained in the absence and presence at 0 (absence of potentiating compound); assay type: functional
Outline: (§1)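 Isolated rat anococcygeus muscle. Concentration-response curves to norepinephrine (NE) were run with and without the test compound, and potentiation was judged from the shift at low NE concentrations. pD2 is the negative log of the molar NE concentration giving 50% of maximal response. Activity ratio is the antilog of the pD2 difference with versus without compound, with no compound set at 1.0. n is the number of experiments.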

Rattus norvegicus [2] = species: Rattus norvegicus; test: Tested for potentiating activity on the responses of rat anococcygeus muscle to norepinephrine (NE)at a concentration of 3 x 10 E -7 M; assay type: functional, Muscle tissue; outline: as §1
[3] = Activity ratio, difference between the pD2 values for NE obtained in the absence and presence at 10 E -7 M; assay type: functional; outline: as §1
Rattus norvegicus [4] = species: Rattus norvegicus; test: Tested for potentiating activity on the responses of rat anococcygeus muscle to norepinephrine (NE)at a concentration of 3 x 10 E -6 M; assay type: functional, Muscle tissue; outline: as §1
[5] = Activity ratio, difference between the pD2 values for NE obtained in the absence and presence at 10 E -6 M; assay type: functional; outline: as §1
Rattus norvegicus [6] = species: Rattus norvegicus; test: Tested for potentiating activity on the responses of rat anococcygeus muscle to norepinephrine (NE)at a concentration of 10 E -6 M; assay type: functional, Muscle tissue; outline: as §1
Rattus norvegicus [7] = species: Rattus norvegicus; test: Tested for potentiating activity on the responses of rat anococcygeus muscle to norepinephrine (NE)at a concentration of 10 E -7 M; assay type: functional, Muscle tissue; outline: as §1
Rattus norvegicus [8] = species: Rattus norvegicus; test: Tested for potentiating activity on the responses of rat anococcygeus muscle to norepinephrine (NE)at a concentration of 0 (absence of potentiating compound); assay type: functional, Muscle tissue; outline: as §1
[9] = Activity ratio, difference between the pD2 values for NE obtained in the absence and presence at 3 x 10 E -7 M; assay type: functional; outline: as §1
[10] = Activity ratio, difference between the pD2 values for NE obtained in the absence and presence at 3 x 10 E -6 M; assay type: functional; outline: as §1
Rattus norvegicus [11] = species: Rattus norvegicus; test: Tested for potentiating activity on the responses of rat anococcygeus muscle to norepinephrine (NE)at a concentration of 3 x 10e -7 M; assay type: functional, Muscle tissue; outline: as §1
Rattus norvegicus [12] = species: Rattus norvegicus; test: Tested for potentiating activity on the responses of rat anococcygeus muscle to norepinephrine (NE)at a concentration of 3 x 10e-6 M; assay type: functional, Muscle tissue; outline: as §1
Rattus norvegicus [13] = species: Rattus norvegicus; test: Tested for potentiating activity on the responses of rat anococcygeus muscle to norepinephrine (NE)at a concentration of 10e-7 M; assay type: functional, Muscle tissue; outline: as §1
[14] = Activity ratio, difference between the pD2 values for NE obtained in the absence and presence at 3 x 10e-7 M; assay type: functional; outline: as §1
[15] = Activity ratio, difference between the pD2 values for NE obtained in the absence and presence at 10e-7 M; assay type: functional; outline: as §1
Rattus norvegicus [16] = species: Rattus norvegicus; test: Tested for potentiating activity on the responses of rat anococcygeus muscle to norepinephrine (NE)at a concentration of 10e-6 M; assay type: functional, Muscle tissue; outline: as §1
[17] = Activity ratio, difference between the pD2 values for NE obtained in the absence and presence at 10e-6 M; assay type: functional; outline: as §1

SMILES | Ratio [1] | pD2 (Rattus norvegicus [2]) | Ratio [3] | pD2 (Rattus norvegicus [4]) | Ratio [5] | pD2 (Rattus norvegicus [6]) | pD2 (Rattus norvegicus [7]) | pD2 (Rattus norvegicus [8]) | Ratio [9] | Ratio [10] | pD2 (Rattus norvegicus [11]) | pD2 (Rattus norvegicus [12]) | pD2 (Rattus norvegicus [13]) | Ratio [14] | Ratio [15] | pD2 (Rattus norvegicus [16]) | Ratio [17]
CN1Cc2ccccc2[C@](O)(c2ccccc2)C1 | 1 | 7.01 | 2.3 | 7.56 | 11.2 | 7.28 | 6.6 | 6.23 | 6 | 21.4 | – | – | – | – | – | – | –
CN1Cc2ccccc2C(O)(c2ccccc2)C1 (racemic) | 1 | – | – | – | – | – | – | 6.25 | – | 17.8 | 6.73 | 7.5 | 6.42 | 3 | 1.5 | 7.18 | 8.5
CN1Cc2ccccc2[C@@](O)(c2ccccc2)C1 | 1 | 6.24 | – | 6.27 | 1 | 6.23 | – | 6.23 | 1 | 1.1 | – | – | – | – | – | – | –
